The test system of series [1] is Rattus norvegicus. The series can be described thus: Cholesterol-lowering activity in propylthiouracil-induced hypercholesterolemic rat model assessed as change in plasma cholesterol at 10 mg/kg administered intragastrically relative to control. The note with it: route intragastric. Format: functional. In outline: (§1)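 Male rats made hypercholesterolemic with propylthiouracil; compounds given intragastrically. Read-out is the percent change in plasma cholesterol concentration versus control. n=8 for control and for treated animals. Significance is by Student's t, with t greater than 1.65 taken as p < 0.05.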

Series [2] relates to Mus musculus. Nature of the series: Uterotropic activity in immature mouse assessed as change in uterus weight at 250 mg/kg, sc relative to control. Details: dose 250 mg/kg, route subcutaneous. To be noted: in vivo. Format: organism-based. The essentials: (§2)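 Immature mice dosed subcutaneously or intragastrically. Uterine weight (mg) is compared between treated and control groups, reported as mean ± spread. n=10 for control and for treated animals.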

Series [3] concerns Rattus norvegicus. Nature of the series: Cholesterol-lowering activity in propylthiouracil-induced hypercholesterolemic rat model assessed as change in plasma cholesterol at 5 mg/kg administered intragastrically relative to control. Format: functional. To be noted: route intragastric. The essentials:
as §1

In series [4] the test system is Mus musculus. The series can be described thus: Uterotropic activity in immature mouse assessed as change in uterus weight at 625 mg/kg, sc relative to control. It is filed as organism-based. Details: dose 625 mg/kg, route subcutaneous. To be noted: in vivo. In outline: as §2
Series [5] relates to Rattus norvegicus. The series can be described thus: Cholesterol-lowering activity in propylthiouracil-induced hypercholesterolemic rat model assessed as change in plasma cholesterol at 20 mg/kg administered intragastrically relative to control. Format: functional. To be noted: route intragastric. The essentials:
as §1

Series [6] has as its system Mus musculus. Nature of the series: Uterotropic activity in immature mouse assessed as change in uterus weight at 25 mg/kg, sc relative to control. It is filed as Functional, organism-based. Details: dose 25 mg/kg, route subcutaneous. The note with it: in vivo. The essentials:
as §2

The subject of series [7] is Mus musculus. Nature of the series: Uterotropic activity in immature mouse assessed as change in uterus weight at 250 mg/kg administered intragastrically relative to control. It is filed as organism-based. On the set-up: dose 250 mg/kg, route intragastric. To be noted: in vivo, po. In outline:
as §2

In series [8] the test system is Rattus norvegicus. Nature of the series: Hypolipidemic activity in normal rat assessed as reduction in triglyceride level at 0.2 % administered in diet for 5 days. It is filed as functional. On the set-up: scale not given: the % may be the effect or the level left. The essentials: (§3)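 Normal rats received compound at 0.2% in the diet. Plasma cholesterol and triglyceride are expressed as % of control. n=8 for control and for treated animals. Significance is by Student's t, with t greater than 1.65 taken as p < 0.05.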

In series [9] the test system is Rattus norvegicus. Nature of the series: Hypolipidemic activity in normal rat assessed as reduction in cholesterol level at 0.2 % administered in diet for 5 days. On the set-up: scale not given: the % may be the effect or the level left. Format: functional. In outline: as §3

Take `CC1(C)CCc2c1ccc1c2CCc2cc(O)ccc2-1`: the Activity in the series with Rattus norvegicus [1] is recorded as -16%; with Mus musculus [2], 22.6 mg; in the series with Rattus norvegicus [3] it was 4%; with Mus musculus [4] it was 34.9 mg; in the series with Rattus norvegicus [5], -10%.
For the molecule `COc1ccc2c(c1)CCc1c-2ccc2c1CCC2(C)C`, the Activity is 1% with Rattus norvegicus [1] and 22.6 mg in the series on Mus musculus [2].
For `CCN(CC)CCOc1ccc2c(c1)CCc1c-2ccc2c1CCC2(C)C.O=C(O)C(=O)O`, the Activity is recorded as -19% in the series on Rattus norvegicus [1], -14% with Rattus norvegicus [3] and 16.4 mg in the series with Mus musculus [6].
With `CC1(C)CCc2c1ccc1c2CCc2cc(OCCN3CCCC3)ccc2-1`, the Activity in the series with Rattus norvegicus [1] was -17%; in the series on Rattus norvegicus [3], -5%; in the series on Mus musculus [7], 8.1 mg; in the series on Mus musculus [6], 11.2 mg.
`CC(C)(Oc1ccc2c(c1)CCc1c-2ccc2c1CCC2(C)C)C(=O)O`: the Activity in the series with Rattus norvegicus [1] was -18%; with Rattus norvegicus [8], 69%; in the series on Mus musculus [7], 8.4 mg; in the series with Mus musculus [6], 17.2 mg; with Rattus norvegicus [9], 75%.
As to `CCOC(=O)C(C)(C)Oc1ccc2c(c1)CCc1c-2ccc2c1CCC2(C)C`, in the series with Rattus norvegicus [1], the Activity is reported as -9%.
The same measure, in the same setting: as for `CN1C(=O)[C@@H]2CC[C@@H]1[C@@H](OC(=O)C(C)(C)Oc1ccc3c(c1)CCc1c-3ccc3c1CCC3(C)C)C2`, the figure is -4%; as for `CC(Oc1ccc2c(c1)CCc1c-2ccc2c1CCC2(C)C)C(=O)O` (configuration not stated), 3%; as for `CCOC(=O)COc1ccc2c(c1)CCc1c-2ccc2c1CCC2(C)C`, 8%.
As to `CC(C)(CO)Oc1ccc2c(c1)CCc1c-2ccc2c1CCC2(C)C`, the Activity with Rattus norvegicus [1] is -25%; with Mus musculus [2] it was 13.4 mg.
Turning to `COC(=O)CCC(=O)OCC(C)(C)Oc1ccc2c(c1)CCc1c-2ccc2c1CCC2(C)C`, the Activity with Rattus norvegicus [1] is -18%; in the series on Mus musculus [2], 15.7 mg.
Take `CC(C)(COC(=O)CCC(=O)O)Oc1ccc2c(c1)CCc1c-2ccc2c1CCC2(C)C`: the Activity in the series with Rattus norvegicus [1] was -7%; in the series with Mus musculus [6], 20.6 mg.
For the molecule `CCOC(=O)C(C)(C)Oc1ccc(Cl)cc1` [CLOFIBRATE], the Activity in the series with Rattus norvegicus [1] is 1%; in the series on Rattus norvegicus [8] it was 43%; in the series with Rattus norvegicus [9], 72%.
